Compound activity as filed in PubChem BioAssay.
Rin1 Abl inh: inhibitors of human Rin1-Abl protein interaction; TR-FRET Rin1/Abl binding, biochemical; inhibition, % at 7.35 µM; 360,000 tested, 0.4% active; AID 588664; in the data active = inhibition above about 5%, passing the limit was not always enough
Rce1 inh: inhibitors of yeast Ras-converting enzyme; calls only; AID 2563; 290,000 tested, 0.27% active; yeast membranes, quenched prenylated peptide cleavage fluorescence; Q03530;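 active = fall in fluorescence gain of 50% or more versus controls, with final raw signal at or below 3038400; inconclusive = same 50% fall but final raw signal above 3038400; inactive = fall in fluorescence gain under 50%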;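 also: plate controls were neutral control wells for no effect and wells lacking membranes for full effect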
Target sequence (Q03530 whole entry, looked up): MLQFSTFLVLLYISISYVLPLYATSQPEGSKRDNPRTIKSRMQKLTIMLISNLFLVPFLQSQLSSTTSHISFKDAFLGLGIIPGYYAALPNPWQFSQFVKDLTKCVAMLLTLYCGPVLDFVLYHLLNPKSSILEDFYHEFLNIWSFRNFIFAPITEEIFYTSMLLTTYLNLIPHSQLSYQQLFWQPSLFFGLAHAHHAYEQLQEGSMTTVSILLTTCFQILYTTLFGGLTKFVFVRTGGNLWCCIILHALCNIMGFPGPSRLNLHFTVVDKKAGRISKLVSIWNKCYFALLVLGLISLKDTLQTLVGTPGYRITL
Myeloid diff 2: myeloid differentiation induction; ER-HoxA9 myeloid progenitors, lysozyme-GFP differentiation, flow cytometry; calls only at 10 µM; 360,000 tested, 1% active; AID 624256;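 active = normalized GFP-positive differentiation at or above the plate's own cutoff, the solvent-only control mean plus 3 SD; inconclusive = no clear call, values can overlap the other calls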;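 also: cells exposed to compound for four days before flow analysis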
GRK2 aptamer HTS: human GRK2 inhibition via aptamer displacement. inhibition of aptamer binding, % at 10 µM. bead flow cytometry, FAM-aptamer displacement from GRK2. 330,000 tested, 0.59% active. P25098;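 active = inhibition of aptamer binding above 40%, roughly 3 SD of noise, on plates passing a quality check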;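 also: median bead fluorescence of bound FAM aptamer so fluorescent compounds give negative values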
SKN-1 inh: inhibitors of C. elegans SKN-1; inhibition, % at 21.8 µM; C. elegans VP596 Pgst-4::GFP/RFP ratio, acrylamide-induced, 24 h; 360,000 tested, 0.49% active; AID 624304;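 active = interference check ratio from 0.5 to 1.5 plus GFP to RFP signal ratio inhibition reaching or exceeding a fixed threshold, cut at about 30% in these data, passing the limit was not always enough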
T cell modulator: T cell immune modulators affecting CD8 T cell-vesicle binding; response (vesicle binding), % at 7 µM; 2C CD8+ T cell-vesicle binding, flow cytometry; hits give low values; 330,000 tested, 0.068% active;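 active = response, share of CD8 T cells binding vesicles, and their 90th percentile fluorescence all below set limits, cut at about 80% in these data, passing the limit was not always enough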;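 also: values below 100% mean blocked vesicle binding to the CD8+ T cells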
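System: murine 2C transgenic CD8+ T lymphocytes; also added: QL9-loaded Drosophila micro-vesicles; times: binding 1.5 h at 37 °C; measured by: flow cytometry, PE anti-B7-1 (FL2) versus Alexa647 anti-CD8 (FL8), PFA-fixed; control set: Peptide-free naked vesicles (low) and QL9 vesicles with 0.7% DMSO vehicle (high)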
* marks the source's active call; other numbers are inactive results; i = inactive; u = inconclusive; x = not tested or not shown; + = active, no number. Most compounds without a hit are left out; they make up all but 2.6% or so of the library.

SMILES	Rin1 Abl inh	Rce1 inh	Myeloid diff 2	GRK2 aptamer HTS	SKN-1 inh	T cell modulator
N#C/C(=N\Nc1ccc([N+](=O)[O-])cc1)C(N)=S	-9	i	i	1	39*	381
COc1ccc(OC)c(/C=N/NC(=O)Cn2ccnc2C)c1	-5	+	i	0	3	243
Cc1ccc(N=Cc2c(O)n(C)c(=O)n(C)c2=O)nc1	0	+	i	2	2	290
Cc1ccccc1C(=O)N1CCC(C(=O)Nc2ccc(S(=O)(=O)N3CCCC3)cc2)CC1	2	i	+	1	-4	281
Cc1c(C(=O)/C=C/N(C)C)nnn1-c1ccc(Cl)cc1C#N	-2	i	i	1	10	234
N/C(=N\OC(=O)Cc1cccs1)c1ccc(Br)cc1	0	i	i	1	61*	141
CCN(CC)S(=O)(=O)c1cccc(-c2n[nH]c(=S)n2Cc2ccccc2)c1	1	+	i	0	-14	556
COc1cc2c(cc1CN1CCN(C(=O)c3cc(OC)c(OC)c(OC)c3)CC1)OCO2	1	i	i	2	6	223
CC(C)COc1ccc(-c2nnc(-c3ccco3)o2)cc1	-4	i	i	2	43*	249
COc1ccc(S(=O)(=O)N2CC=C(c3ccccc3)CC2)cc1OC	1	x	i	x	27	x
Cc1ccc(-n2ncc3c(N4CCCC(C)C4)ncnc32)c(C)c1 (centres undefined)	4	i	i	0	8	43*
CC[n+]1c(/C=C/Nc2ccccc2)oc2ccc(OC)cc21	5	i	+	0	7	277
Nc1nc(=O)n(C2CCCCO2)cc1Br (centres undefined)	0	x	i	x	-4	x
N/C(=N/OC(=O)c1ccccc1Cl)c1ncc([N+](=O)[O-])s1	1	i	+	3	-22	581
Cc1nc(-c2ccc(Cl)cc2)sc1C1(C)CC(c2ccccc2Br)=NO1 (centres undefined)	1	+	i	x	27	x
O=C(/C=C/c1ccc(Cl)cc1)Nc1nccs1	1	i	+	x	30	x
O=C(Cc1ccc(-n2c(=O)[nH]c3ccsc3c2=O)cc1)N1CCN(c2ccc(Cl)cc2)CC1	-1	i	+	0	8	i
N#Cc1cc2cc3c(cc2nc1SCC(=O)N1CCCC1)OCCO3	4	i	i	0	0	341
CCOc1ccc2cc(/C=C/C(=O)c3ccco3)c(Cl)nc2c1	5	i	+	5	7	325
c1ccc(-c2ccc(-c3cn4c(n3)CCC4)cc2)cc1	-1	+	i	2	25	111
O=C(N/N=C/c1ccc(OCc2ccc(F)cc2)cc1)c1ccccc1	3	x	i	0	6	544
C[C@H]1CN([C@@H](C)CO)C(=O)c2cc(Br)cnc2O[C@@H]1CN(C)C(=O)CN(C)C	-3	x	i	x	8	x
COc1cc2c(C#N)c(N3CCCCC3)nc(N)c2c(N)n1	-7	+	i	0	11	196
CC1(C(=O)Nc2ccc3c(c2)OCO3)Cc2c(-c3ccc4c(c3)OCO4)ccnc2O1 (centres undefined)	-3	x	i	x	8	x
Cc1cc2nn(-c3ccc(F)cc3)nc2cc1N	1	i	i	1	39*	474
SMILES	Rin1 Abl inh	Rce1 inh	Myeloid diff 2	GRK2 aptamer HTS	SKN-1 inh	T cell modulator
COc1ccc(C(CNC(=O)COc2cc(C)c(Cl)c(C)c2)N2CCCCC2)cc1 (centres undefined)	2	+	i	0	9	614
CCOC(=O)c1ccccc1NS(=O)(=O)c1ccc(OCC)cc1	-3	i	+	2	-9	415
CCc1nc(NCCC(C)C)c(C#N)c2c1CCCC2	4	i	i	0	43*	261
N/C(=N\OC(=O)COc1ccc2ccccc2c1)c1cccnc1	-5	i	i	5	42*	559
Cc1ccc(S(=O)(=O)N2CCN(C(=O)c3cc4c(s3)CCCC4)CC2)cc1	4	x	i	1	3	i
Oc1c(N=Nc2ccccn2)ccc2ccccc12	2	i	i	6	46*	233
Cc1nn(-c2ccc(F)cc2)c(Cl)c1/C=C(/CC(=O)O)c1nc2ccccc2s1	2	x	i	x	1	x
CCOC(=O)N1CCN(C(=O)CSc2ccc3nnc(-c4ccncc4)n3n2)CC1	-6	i	i	8	1	375
CCN(CC(=O)Nc1ccccc1C(F)(F)F)C(=O)c1ccccc1Cc1ccccc1	3	i	i	0	19	238
CCN(CC)C(=O)CSc1nnc2nnc3cc(OC)ccc3n12	-7	i	+	x	-5	165
O=C1CCC(=O)N1OCCCOc1ccccc1	-1	i	i	0	5	698
COc1cc(CNc2ncnc3c2ncn3[C@H]2CN(Cc3ccc(F)cc3)C[C@@H](CO)O2)cc(OC)c1OC	-1	x	i	x	-20	x
CC(=O)N1c2ccccc2N(Cc2ccc(C)cc2C)C(=O)C1(C)C	1	i	+	0	2	430
Cc1occc1-c1nnc(SCC(=O)c2c[nH]c3ccccc23)n1C	-2	x	i	2	-3	372
O=C(Nc1ccc2c(c1)OCO2)c1ccc2c(c1)OCO2	1	i	i	2	-2	404
Nc1nnnn1/N=C/c1cccc(OCc2ccccc2Cl)c1	1	+	i	2	-10	326
OC(c1ccccc1)C(NCCNCc1ccccc1)c1ccccc1 (centres undefined)	1	x	i	x	6	x
O=C(Nc1nc(-c2ccc(S(=O)(=O)N3CCCC3)cc2)cs1)c1cccs1	-2	x	i	0	38*	233
CCN(c1ccccc1)S(=O)(=O)c1ccc2c(c1)C(C)(C)C(=O)N2C	1	i	i	0	-8	662
C=CCn1c(SCC(C)=O)nc2sc3c(c2c1=O)CCC3	-3	i	i	1	-10	180
O=C1CSC(=S)N1N=Cc1c(F)cccc1Cl	-7	x	i	x	-2	x
CC(=O)c1c(C)[nH]c(C(=O)OCC(=O)NCc2ccc3c(c2)OCO3)c1C	2	x	+	1	34	337
O=C(Nc1ccc(S(=O)(=O)N2CCOCC2)cc1)c1ccc([N+](=O)[O-])o1	-6	i	u	0	18	109
